{"data": "Published values gathered from unrelated publications", "note": "Each line is one published result; the experiments were not run side by side."}
{"SMILES": "CC(C)[C@]12O[C@H]1[C@@H]1O[C@]13[C@]1(O[C@H]1C[C@H]1C4=C(CC[C@@]13C)C(=O)OC4)[C@@H]2O", "system": "SCID mouse, plasma", "conditions": "intravenous, 0.6 mg/kg", "endpoint": "MRT", "value": "28.8 min"}
{"SMILES": "N#C[C@@]1(n2ccc(N)nc2=O)O[C@H](CO)[C@@H](O)[C@H]1O", "target or system": "Huh-7", "test": "cell growth or viability", "endpoint": "CC50", "value": "99.5 µM"}
{"SMILES": "Cc1[nH]c(C)c(S(=O)(=O)Nc2ccc(S(F)(F)(F)(F)F)c(Cl)c2)c1C(=O)N1CCC(F)(F)C1", "test": "metabolic stability", "system": "human, liver microsomes", "endpoint": "half-life", "value": "13 min"}
{"SMILES": "CC(=O)c1c(C)c2cnc(Nc3ccc(C4CCN(CCS(C)(=O)=O)CC4)cn3)nc2n(C2CCCC2)c1=O", "test": "metabolic stability", "system": "human, liver microsomes", "endpoint": "half-life", "value": "28.6 min"}
{"SMILES": "CC(C)=CCC[C@](C)(O[C@@H]1O[C@H](CO)[C@@H](O)[C@H](O)[C@H]1O)[C@H]1CC[C@]2(C)[C@@H]1[C@H](O)C[C@@H]1[C@@]3(C)CC[C@H](O)C(C)(C)[C@@H]3CC[C@]12C", "system": "mouse, plasma", "conditions": "intravenous, 2 mg/kg", "endpoint": "MRT", "value": "510 min"}
{"SMILES": "CC(C)CC(=O)OC[C@H]1O[C@@](C#N)(c2ccc3c(N)ncnn23)[C@H](O)[C@@H]1O", "test": "metabolic stability", "system": "human, plasma", "conditions": "5 µM", "endpoint": "half-life", "value": "7.93 min"}
{"SMILES": "c1ccc2c(c1)[I+]c1ccccc1-2", "target or system": "HepG2", "test": "cell growth or viability, ATP luminescence", "conditions": "72 h", "endpoint": "CC50", "value": "1.28 µM"}
{"SMILES": "CC[C@H](C)[C@H](NC(=O)[C@H](Cc1ccccc1)NC(=O)[C@H](CCC(=O)O)NC(=O)[C@H](CCCCN)NC(=O)[C@H](C)NC(=O)[C@H](C)NC(=O)[C@H](CCC(N)=O)NC(=O)CNC(=O)[C@H](CCC(=O)O)NC(=O)[C@H](CC(C)C)NC(=O)[C@H](Cc1ccc(O)cc1)NC(=O)[C@H](CO)NC(=O)[C@H](CO)NC(=O)[C@@H](NC(=O)[C@H](CC(=O)O)NC(=O)[C@H](CO)NC(=O)[C@@H](NC(=O)[C@H](Cc1ccccc1)NC(=O)[C@@H](NC(=O)CNC(=O)[C@H](CCC(=O)O)NC(=O)[C@H](C)NC(=O)N(N)Cc1c[nH]cn1)[C@@H](C)O)[C@@H](C)O)C(C)C)C(=O)N[C@@H](C)C(=O)N[C@@H](Cc1c[nH]c2ccccc12)C(=O)N[C@@H](CC(C)C)C(=O)N[C@H](C(=O)N[C@@H](CCCNC(=N)N)C(=O)NCC(=O)N[C@@H](CCCNC(=N)N)C(=O)NCC(=O)O)C(C)C", "system": "male CD-1 mouse, plasma", "conditions": "intravenous, 1 mg/kg, single dose", "endpoint": "MRT", "value": "8.4 min"}
{"SMILES": "CC(C)(C)[C@H](NC(=O)C(F)(F)F)C(=O)N1C[C@H]2[C@@H]([C@H]1C(=O)N[C@H](C#N)C[C@@H]1CCNC1=O)C2(C)C", "target or system": "Huh-7", "test": "cell growth or viability", "endpoint": "CC50", "value": "> 100 µM"}
{"SMILES": "COc1ccc(NC(=O)N2CCCCN3[C@H](CN(C)C)[C@H](c4ccc(C#Cc5ccccc5)cc4)[C@@H]3C2)cc1", "target or system": "HepG2", "test": "cell growth or viability, ATP luminescence", "conditions": "72 h", "endpoint": "CC50", "value": "6.08 µM"}
{"SMILES": "CCOC(=O)c1c(NC(=O)CNC(C)C)sc2c1CCCCC2", "system": "male mouse, plasma", "conditions": "intraperitoneal, 100 mg/kg, single dose", "endpoint": "MRT(0-inf)", "value": "4.12 h"}
